From ChEMBL document CHEMBL1149132, “Structure-activity study of the ORL1 antagonist Ac-Arg-D-Cha-Qaa-D-Arg-D-p-ClPhe-NH2” (J Med Chem, 2004)

Assays:
Type in all cases: cell-based
[1] = target: Nociceptin receptor (Homo sapiens, UniProt P41146); experiment: Binding affinity against human opioid receptor like 1 (hORL) was determined using [leucyl-3H]nociceptin in vitro in CHO cells
Procedure, shortened: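 Displacement of [leucyl-3H]nociceptin from membrane homogenates of CHO cells stably expressing recombinant human ORL1. Ki values are means ± SEM of two or more independent experiments, each in duplicate.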

[2] = target: Mu-type opioid receptor (Homo sapiens, UniProt P35372); experiment: Binding affinity against human Opioid receptor mu 1 (hMOR) was determined using [3H]diprenorphine in vitro transfected to COS-1 cells
Procedure, shortened: (§1)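 Competition binding with [3H]diprenorphine on membrane homogenates of COS-1 cells transiently transfected with human MOR or human DOR. Ki given as mean ± SEM from two or more separate experiments done in duplicate.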

[3] = target: Kappa-type opioid receptor (Homo sapiens, UniProt P41145); experiment: Binding affinity against human Opioid receptor kappa 1 (hKOR) was determined using [3H]diprenorphine in vitro in CHO cells
Procedure, shortened: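 Competition binding with [3H]diprenorphine on membrane homogenates of CHO cells stably expressing recombinant human KOR. Ki reported as mean ± SEM of two or more separate experiments, each run in duplicate.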

[4] = target: Delta-type opioid receptor (Homo sapiens, UniProt P41143); experiment: Binding affinity against human opioid receptor delta 1 was determined using [3H]diprenorphine in vitro transfected to COS-1 cells; procedure, shortened: as §1
Chain of Delta-type opioid receptor (P41143 whole entry): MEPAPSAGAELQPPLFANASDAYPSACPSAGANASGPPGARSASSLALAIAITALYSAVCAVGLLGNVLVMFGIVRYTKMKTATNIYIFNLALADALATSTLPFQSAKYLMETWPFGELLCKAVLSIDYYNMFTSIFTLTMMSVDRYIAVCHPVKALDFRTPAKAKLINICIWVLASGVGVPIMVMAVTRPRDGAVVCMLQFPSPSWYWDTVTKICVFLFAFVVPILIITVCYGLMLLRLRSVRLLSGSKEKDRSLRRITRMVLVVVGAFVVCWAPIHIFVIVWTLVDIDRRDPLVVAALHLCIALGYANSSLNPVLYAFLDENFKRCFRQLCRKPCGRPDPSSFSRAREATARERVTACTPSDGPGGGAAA

Chain of Mu-type opioid receptor (P35372 whole entry): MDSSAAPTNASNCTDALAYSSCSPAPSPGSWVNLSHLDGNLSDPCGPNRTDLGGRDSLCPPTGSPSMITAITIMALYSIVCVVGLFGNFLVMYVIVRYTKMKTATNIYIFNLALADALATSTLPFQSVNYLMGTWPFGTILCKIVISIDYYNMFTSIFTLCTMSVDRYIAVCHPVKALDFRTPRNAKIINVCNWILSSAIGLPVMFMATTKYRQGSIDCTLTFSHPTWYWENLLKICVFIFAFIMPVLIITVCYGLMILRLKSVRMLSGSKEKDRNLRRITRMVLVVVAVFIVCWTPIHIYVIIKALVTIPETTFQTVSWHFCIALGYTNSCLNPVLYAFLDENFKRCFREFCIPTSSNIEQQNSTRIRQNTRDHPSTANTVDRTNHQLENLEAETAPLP
Chain of Kappa-type opioid receptor (P41145 whole entry): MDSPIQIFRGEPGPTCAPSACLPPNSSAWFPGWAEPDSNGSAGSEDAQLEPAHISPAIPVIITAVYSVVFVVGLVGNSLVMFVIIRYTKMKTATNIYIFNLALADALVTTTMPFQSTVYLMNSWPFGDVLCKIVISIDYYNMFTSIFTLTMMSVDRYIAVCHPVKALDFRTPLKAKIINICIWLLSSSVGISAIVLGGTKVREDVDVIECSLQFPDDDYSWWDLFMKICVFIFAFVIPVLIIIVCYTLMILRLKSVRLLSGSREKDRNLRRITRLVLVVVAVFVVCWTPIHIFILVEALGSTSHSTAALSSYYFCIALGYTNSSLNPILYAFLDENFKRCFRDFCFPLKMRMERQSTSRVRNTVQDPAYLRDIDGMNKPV
Chain of Nociceptin receptor (P41146 whole entry): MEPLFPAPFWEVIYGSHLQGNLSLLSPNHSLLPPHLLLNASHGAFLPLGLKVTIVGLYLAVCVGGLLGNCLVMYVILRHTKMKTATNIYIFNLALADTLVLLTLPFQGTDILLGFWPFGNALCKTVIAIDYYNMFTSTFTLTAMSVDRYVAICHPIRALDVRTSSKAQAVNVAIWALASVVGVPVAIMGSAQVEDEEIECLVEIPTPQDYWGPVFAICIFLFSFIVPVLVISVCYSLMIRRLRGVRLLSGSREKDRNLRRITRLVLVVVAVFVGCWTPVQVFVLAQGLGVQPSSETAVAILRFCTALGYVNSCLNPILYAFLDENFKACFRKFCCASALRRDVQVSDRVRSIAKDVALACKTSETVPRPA

Structure (SMILES)	Ki [1] [nM]	Ki [2] [nM]	Ki [3] [nM]	Ki [4] [nM]
CC(=O)N[C@@H](CCCN=C(N)N)C(=O)N[C@H](CC1CCCCC1)C(=O)N[C@H]1CC[C@H]2CCC[C@@H](C(=O)N[C@H](CCCNC(N)=O)C(=O)N[C@H](Cc3ccc(Cl)cc3)C(N)=O)N2C1=O	> 5000	> 5000	> 5000	> 5000
CC(=O)N[C@@H](CCCN=C(N)N)C(=O)N[C@H](CC1CCCCC1)C(=O)N[C@H]1CC[C@@H]2SC[C@@H](C(=O)N[C@H](CCCN=C(N)N)C(=O)NC(Cc3ccc(Cl)cc3)C(N)=O)N2C1=O (stereo not given in full)	34	53	78	222
CC(=O)N[C@@H](CCCN=C(N)N)C(=O)N[C@H](CC1CCCCC1)C(=O)N[C@H]1CC[C@H]2CCC[C@@H](C(=O)N[C@H](CCCN=C(N)N)C(=O)N[C@H](Cc3ccc(Cl)cc3)C(N)=O)N2C1=O	27	90	105	> 5000
CC(=O)N[C@@H](CCCNC(N)=O)C(=O)N[C@H](CC1CCCCC1)C(=O)N[C@H]1CC[C@H]2CCC[C@@H](C(=O)N[C@H](CCCN=C(N)N)C(=O)N[C@H](Cc3ccc(Cl)cc3)C(N)=O)N2C1=O	72	2560	4270	> 5000
CC(=O)N[C@@H](CCCN=C(N)N)C(=O)N[C@H](CC1CCCCC1)C(=O)N[C@H]1CC[C@H]2CCC[C@@H](C(=O)N[C@H](CCCNC(N)=O)C(N)=O)N2C1=O	> 5000	> 5000	> 5000	> 5000
